Results published in article PMC12936682 (Journal of Pharmaceutical Analysis, 2025).
Like-named read-outs stand apart in the source and are kept apart here.

Key:
[1] = biological target: T1, Notum (Homo sapiens, UniProt Q6P988); test: Notum inhibition assay; format: biochemical; settings: for time-dependence of Notum inhibition: pre-incubation 3 and 33 min; for inhibition manner against Notum: inhibition kinetic analyses, Lineweaver-Burk plots
T1 sequence (Q6P988 20-496): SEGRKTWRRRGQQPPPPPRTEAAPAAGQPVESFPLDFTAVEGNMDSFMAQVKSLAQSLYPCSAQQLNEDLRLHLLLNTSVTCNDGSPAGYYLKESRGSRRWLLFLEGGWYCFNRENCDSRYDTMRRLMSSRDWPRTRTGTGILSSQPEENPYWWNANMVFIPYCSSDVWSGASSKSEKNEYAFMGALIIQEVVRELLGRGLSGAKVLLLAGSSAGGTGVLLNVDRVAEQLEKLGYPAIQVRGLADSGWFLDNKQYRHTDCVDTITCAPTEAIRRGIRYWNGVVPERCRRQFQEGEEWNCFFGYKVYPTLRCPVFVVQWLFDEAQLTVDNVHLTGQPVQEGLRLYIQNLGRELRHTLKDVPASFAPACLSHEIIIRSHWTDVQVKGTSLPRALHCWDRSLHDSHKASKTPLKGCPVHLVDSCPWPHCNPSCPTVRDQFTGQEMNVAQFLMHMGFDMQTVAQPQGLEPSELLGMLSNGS
Outline: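 Notum expressed and purified per an earlier protocol. The 200 μL mix held 10 μM OPTS, 0.1 M Tris-HCl pH 7.4 and inhibitor, preincubated at 37 °C for 3 min. For time-dependence, parallel preincubations of 3 and 33 min ran before OPTS addition. Product fluorescence was read at ex 403/em 510 nm after subtracting no-enzyme blanks. IC50 came from nonlinear regression.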

[2] = system: MC3T3-E1 cells; test: Osteoblast differentiation: ALP level, ALP staining and alizarin red S staining; format: cell-based; settings: for level of ALP: MC3T3-E1 osteoblasts, induced differentiation 5 days, Fig. S6
Outline: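 MC3T3-E1 cells were grown in DMEM with 10% FBS and 1% penicillin-streptomycin at 37 °C, 5% CO2. Cells were seeded at 2 × 10³ cells/well for 24 h, then moved to induction medium (10 mM β-glycerophosphate, ascorbic acid) with Dex and test compound added together. ALP staining (BCIP/NBT) followed 7 days and 4% paraformaldehyde fixation (RT, 15 min). ARS staining followed 21 days. Both were viewed by microscope.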

[3] = system: MC3T3-E1 cells; test: CCK-8 cell viability assay; format: cell-based; settings: CCK-8, Fig. S5
[4] = biological target: T1, Notum; settings: cited from earlier work
[5] = system: Dex-induced osteoporosis mice; test: In vivo anti-osteoporosis effects in Dex-induced osteoporosis mice; set-up: species or system C57BL/6J mice; settings: for cortical and cancellous bones (micro-CT, H&E): rhein 40 and 80 mg/kg i.g. 5 weeks, PTH i.p., vs Dex
[6] = system: healthy mice; test: Safety assessment of rhein in mice; format: in vivo, C57BL/6J mice; settings: 200 mg/kg orally once daily for 14 days, vs control
Outline: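 One group received 0.5% CMC-Na vehicle. The other received test compound at 200 mg/kg orally once daily for 14 days. At the end, serum plus heart, liver, spleen, lung and kidney were collected. Data are mean ± standard deviation, compared by Student's t-test (P < 0.05).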

[7] = cited from earlier work
[8] = system: MC3T3-E1 cells; test: RNA sequencing of Dex-challenged osteoblasts; format: cell-based
Outline: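 Dex-treated MC3T3-E1 cells then received test compound and were cultured for 7 days. Total RNA was extracted from control (DMSO), Dex and Dex plus test compound groups for sequencing.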

[9] = cited from earlier work; remark: listed apart in the source
[10] = treatment 7 days, Dex-challenged MC3T3-E1

| IC50 [1] [nM] | time-dependence of Notum inhibition [1] | Compound | Ki [1] [nM] | inhibition manner against Notum [1] | level of ALP [2] | growth rates of MC3T3-E1 cells [3] | cortical and cancellous bones (micro-CT, H&E) [5] | also measured |
| --- | --- | --- | --- | --- | --- | --- | --- | --- |
| 946 ± 55.1 | not time-dependent | Cc1cc(O)c2c(c1)C(=O)c1cccc(O)c1C2=O [Chrysophanol] |  |  |  |  |  |  |
| 286 ± 23.5 | not time-dependent | Cc1cc(O)c2c(c1)C(=O)c1cc(O)cc(O)c1C2=O [Emodin] | 276 | competitive | significantly up-regulated | not enhanced |  | pro-differentiation effects on MC3T3-E1 cells ([2]; relative high dose 5 μM): slight pro-differentiation effects |
|  |  | C=C1C(=O)O[C@@H]2C[C@@]3(C)CCCC(=C)[C@@H]3C[C@H]12 [Isoalantolactone] |  |  |  |  |  | IC50 ([4]; previously reported natural Notum inhibitor ref 41): 60.6 nM |
|  |  | Cn1c(=O)c2c(ncn2C)n(C)c1=O [caffeine] |  |  |  |  |  | IC50 ([4]; previously reported natural Notum inhibitor ref 46): 200000 nM |
|  |  | parathyroid hormone 1–34 [PTH, reference compound] |  |  |  |  | thickened significantly |  |

| Compound | IC50 [1] [nM] | time-dependence of Notum inhibition [1] | Ki [1] [nM] | inhibition manner against Notum [1] | level of ALP [2] | growth rates of MC3T3-E1 cells [3] | cortical and cancellous bones (micro-CT, H&E) [5] | also measured |
| --- | --- | --- | --- | --- | --- | --- | --- | --- |
| O=C(O)c1cc(O)c2c(c1)C(=O)c1cccc(O)c1C2=O [Rhein] | 9.98 ± 0.84 | not time-dependent | 13.6 | competitive | significantly up-regulated | not enhanced | thickened significantly | Notum expression levels in cortical bone (immunofluorescence) ([5]; Dex-challenged mice treated with rhein): significantly suppressed; BV/TV and BMD at the distal femur ([5]; rhein group, micro-CT): did not increase significantly; BMD increase at the mid femur ([5]; rhein group, micro-CT, compared with distal femur): more prominent; body weight at the outset and at the end of animal tests [6]: no noticeable discrepancy; serum safety indicators (ALB, ALP, ALT, AST, CK, CREA, GLU, TC, TG, TP, BUN) [6]: no significant difference; oral bioavailability [7]: very lower; expression of Wnt signaling-related genes (WNT6, GSK3β) and osteogenic differentiation-related genes (RUNX2, BMP4) ([8]; Dex-challenged MC3T3-E1, RNA sequencing): significantly restored; genes downregulated in comparison to the Dex-challenged group [8, 10]: 78; genes upregulated in comparison to the Dex-challenged group [8, 10]: 67; reduced ALP staining intensity and decreased matrix mineralisation level ([2]; 0.5 μM, Dex-challenged MC3T3-E1 cells): totally restored; ALP staining intensity and matrix mineralisation level of osteoblasts ([2]; dose-dependent, ALP day 7, ARS day 21, Dex-treated MC3T3-E1): significantly increased; pro-differentiation effects on MC3T3-E1 cells ([2]; low dose 0.5 μM): more significant pro-differentiation effects; metabolic stability [9]: poor |
